Hits are enriched below; roughly 2.2% of the tested compounds scored in any of these assays.
PfG6PD inh: PfG6PD (Plasmodium falciparum) enzyme inhibition; PfGluPho enzyme, NADPH resazurin-diaphorase fluorescence; inhibition, % at 20 µM; 0.78% of 350,000 active; AID 504690;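 active = inhibition reaching at least a set limit at 20 µM in the primary screen, cut at about 59% in these data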
ABHD5 PLIN5 PPI: inhibitors of human ABHD5-perilipin-5 interaction | Split G. princeps luciferase complementation, luminescence, 4 h | inhibition, % at 4 µM | 0.78% of 360,000 active | AID 602281;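 active = inhibition above the mean inhibition across every tested compound plus 3 SD, cut at about 22% in these data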
Granule exo inh: blocks lytic granule exocytosis; TALL-104 LAMP-1 surface exposure, flow cytometry; cells stimulated with thapsigargin and PMA; inhibition, % at 10 µM; 0.66% of 360,000 active; AID 651702;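 active = inhibition above about 55%, limit read from the data; inconclusive = no clear call, values can overlap the other calls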
HKDC1 inh: blocks human hexokinase HKDC1 activity; AID 493160; recombinant HKDC1, G6PDH/diaphorase resazurin coupled fluorescence; inhibition, % at 20 µM; 0.16% of 340,000 active; Q2TB90;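 active = inhibition above about 35% when tested at 20 µM, limit read from the data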
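Test system: HK5 enzyme. Quantity: 5 µg/mL HK5 final. Reagent: glucose and ATP substrates. Schedule: 90 min reaction incubation at room temperature, dark. Technique: resazurin-to-resorufin fluorescence via G6PDH and diaphorase coupling, 525/613 nm. Control set: DMSO wells with and without enzyme mix.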
PfG6PD confirm: PfG6PD inhibition, single-dose confirmed; inhibition, % at 20 µM; 34% of 2,400 active; recombinant PfGluPho, NADPH-diaphorase-resazurin fluorescence; AID 504753; shares compounds with PfG6PD inh;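 active = inhibition of at least 50% at 20 µM in any single replicate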
Diaph ctr 10uM: inhibits diaphorase or oxidizes, flagging false PfG6PD hits. 39% of 820 active. inhibition, % at 20 µM. AID 504862. diaphorase-coupled resazurin reduction, fluorescence, NADPH 10 uM. shares compounds with PfG6PD inh;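 active = average inhibition reaching 50% or more with the compound at 20 µM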;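 note: resorufin red fluorescence formed as diaphorase reduces resazurin using NADPH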
Diaphorase 30uM: counter-screen for P. falciparum G6PD inhibitors: diaphorase inhibitors, oxidizers; shares compounds with PfG6PD inh; Diaphorase/resazurin coupled assay, resorufin fluorescence, 30 uM NADPH; inhibition, % at 20 µM; 29% of 820 active;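 active = inhibition averaging 50% or more, tested at 20 µM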
Numbers stand for hits.

How did O=C(CSc1cc(Cl)ccc1Cl)NC1CCCc2ccccc21 (configuration not stated) do in these assays?
PfG6PD inh: inactive; ABHD5 PLIN5 PPI: inactive; Granule exo inh: inactive; HKDC1 inh: inactive

Results for Cc1ccc(C23CC4CC(CC(NC(=O)NCCN(C)C)(C4)C2)C3)cc1 ?
PfG6PD inh: inactive; ABHD5 PLIN5 PPI: inactive; Granule exo inh: inactive; HKDC1 inh: inactive

How did CCOc1cc(CNCCN2CCOCC2)ccc1OCc1ccccc1Cl do in these assays?
PfG6PD inh: inactive; ABHD5 PLIN5 PPI: inactive; Granule exo inh: inactive; HKDC1 inh: inactive

How did CCn1c([N+](=O)[O-])nc2c1c(=O)[nH]c(=O)n2C do in these assays?
PfG6PD inh: 66.7; ABHD5 PLIN5 PPI: inactive; Granule exo inh: inactive; HKDC1 inh: inactive; PfG6PD confirm: 51.9; Diaph ctr 10uM: inactive; Diaphorase 30uM: inactive

What do the screens show for `O=C(NCCCN1CCCC1=O)C1CCCO1` (configuration not stated)?
PfG6PD inh: inactive; ABHD5 PLIN5 PPI: inactive; Granule exo inh: inactive; HKDC1 inh: inactive

Results for CCOC(=O)c1c(NC(=O)C2CCCO2)sc(C)c1C (configuration not stated) ?
PfG6PD inh: inactive; ABHD5 PLIN5 PPI: inactive; Granule exo inh: inactive; HKDC1 inh: inactive

What do the screens show for `CCn1c(SCc2nc3scc(-c4ccccc4)c3c(=O)[nH]2)nnc1-c1cccs1`?
PfG6PD inh: inactive; ABHD5 PLIN5 PPI: inactive; Granule exo inh: inactive; HKDC1 inh: inactive; PfG6PD confirm: 49; Diaph ctr 10uM: inactive; Diaphorase 30uM: inactive

How did C[C@@H]1CC=C[C@H]2[C@H]1C(=O)N(Cc1ccccc1)[C@H]2c1ccoc1 do in these assays?
PfG6PD inh: inactive; ABHD5 PLIN5 PPI: inactive; Granule exo inh: inactive; HKDC1 inh: inactive

What do the screens show for `O=C1c2ccccc2C(Nc2ccc3c(c2)OCO3)N1Cc1ccc2c(c1)OCO2` (configuration not stated)?
PfG6PD inh: 59.5; ABHD5 PLIN5 PPI: inactive; Granule exo inh: inactive; HKDC1 inh: inactive; PfG6PD confirm: inactive

Results for COC(=O)C(Cc1ccccc1)OS(N)(=O)=O (configuration not stated) ?
PfG6PD inh: inactive; ABHD5 PLIN5 PPI: inactive; Granule exo inh: inactive; HKDC1 inh: inactive

How did COc1ccc(OC)c(C2Nc3c(Cl)ccc(C(=O)O)c3C3C=CCC32)c1 (configuration not stated) do in these assays?
PfG6PD inh: inactive; ABHD5 PLIN5 PPI: inactive; Granule exo inh: inactive; HKDC1 inh: inactive

How did Cc1cc(C)c2c(=O)n(CC(=O)Nc3ccc(Br)c(C)c3)sc2n1 do in these assays?
PfG6PD inh: 112; ABHD5 PLIN5 PPI: inactive; Granule exo inh: inactive; HKDC1 inh: inactive; PfG6PD confirm: 80; Diaph ctr 10uM: inactive; Diaphorase 30uM: inactive

How did O=C(NC1CC1(c1ccccc1)c1ccccc1)c1ccccc1 (configuration not stated) do in these assays?
PfG6PD inh: 76.9; ABHD5 PLIN5 PPI: inactive; Granule exo inh: inactive; HKDC1 inh: inactive; PfG6PD confirm: inactive

How did Cc1nc(S(=O)(=O)N2CCN(C3c4ccccc4-c4ccccc43)CC2)cn1C do in these assays?
PfG6PD inh: inactive; ABHD5 PLIN5 PPI: inactive; Granule exo inh: inactive; HKDC1 inh: inactive

What do the screens show for `CC1CCCC(NC(=O)CSc2nnc(C(F)(F)F)n2C)C1C` (configuration not stated)?
PfG6PD inh: inactive; ABHD5 PLIN5 PPI: inactive; Granule exo inh: inactive; HKDC1 inh: inactive

How did O=C(Nc1cc(S(=O)(=O)N2CCOCC2)ccc1N1CCCC1)c1ccc2c(c1)S(=O)(=O)c1ccccc1C2=O do in these assays?
PfG6PD inh: 74; ABHD5 PLIN5 PPI: inactive; Granule exo inh: inactive; HKDC1 inh: inactive; PfG6PD confirm: inactive

Results for CC1Cc2cc(S(=O)(=O)N3CCC(C(=O)NCc4ccco4)CC3)ccc2N1C(=O)C1CCC1 (configuration not stated) ?
PfG6PD inh: inactive; ABHD5 PLIN5 PPI: inactive; Granule exo inh: inactive; HKDC1 inh: inactive

What do the screens show for `O=C(CSc1nc2ccccc2c(=O)n1-c1ccc(OC(F)F)cc1)NC1CC1`?
PfG6PD inh: inactive; ABHD5 PLIN5 PPI: inactive; Granule exo inh: inactive; HKDC1 inh: inactive

Results for O=[N+]([O-])c1ccc(-c2c[nH]c(=S)[nH]2)cc1 ?
PfG6PD inh: 64.4; ABHD5 PLIN5 PPI: inactive; Granule exo inh: inactive; HKDC1 inh: inactive; PfG6PD confirm: inactive

What do the screens show for `CCOc1ccc(NS(=O)(=O)c2ccc(C(=O)NCC(c3ccco3)N3CCCCC3)cc2)cc1` (configuration not stated)?
PfG6PD inh: inactive; ABHD5 PLIN5 PPI: inactive; Granule exo inh: inactive

Results for COc1ccc2ccccc2c1C1CC(=O)N2CN(C3CCCCC3)CSC2=C1C#N (configuration not stated) ?
PfG6PD inh: 72.1; ABHD5 PLIN5 PPI: inactive; Granule exo inh: inactive; HKDC1 inh: inactive; PfG6PD confirm: 64.7; Diaph ctr 10uM: inactive; Diaphorase 30uM: inactive

Results for Cc1cccc(-n2c(=S)[nH]c3sc4c(c3c2=O)CCc2ccccc2-4)c1 ?
PfG6PD inh: 66.7; ABHD5 PLIN5 PPI: inactive; Granule exo inh: inactive; HKDC1 inh: inactive; PfG6PD confirm: 51.9; Diaph ctr 10uM: inactive; Diaphorase 30uM: inactive

How did O=C(CN(Cc1cccs1)C(=O)CCC(=O)Nc1ccccn1)NCc1ccccc1 do in these assays?
PfG6PD inh: inactive; ABHD5 PLIN5 PPI: inactive; Granule exo inh: inactive; HKDC1 inh: inactive

How did Cc1ccc(C)c(-n2c(SCC(=O)NC(C(=O)O)C(C)C)nnc2-c2cccc(Cl)c2)c1 (configuration not stated) do in these assays?
PfG6PD inh: inactive; ABHD5 PLIN5 PPI: inactive; Granule exo inh: inactive; HKDC1 inh: inactive

What do the screens show for `COC(=O)c1ccc(CN2C(=O)C(C)N(C(=O)c3c(F)cccc3F)c3ccccc32)cc1` (configuration not stated)?
PfG6PD inh: inactive; ABHD5 PLIN5 PPI: inactive; Granule exo inh: inactive; HKDC1 inh: inactive

What do the screens show for `COc1ccc(OC)c(CCNC(=O)Cn2ccc3cc(S(=O)(=O)N4CCCC4)ccc32)c1`?
PfG6PD inh: inactive; ABHD5 PLIN5 PPI: inactive; Granule exo inh: inactive; HKDC1 inh: inactive

Results for Cc1ccc(-n2c(SCC(=O)O)nc3c(sc(=S)n3-c3ccc(C)c(C)c3)c2=O)cc1 ?
PfG6PD inh: 75.0; ABHD5 PLIN5 PPI: inactive; Granule exo inh: inactive; HKDC1 inh: inactive; PfG6PD confirm: inactive

What do the screens show for `COc1ccc(NC(=O)c2cc3ccccn3n2)cc1`?
PfG6PD inh: 64; ABHD5 PLIN5 PPI: inactive; Granule exo inh: inactive; HKDC1 inh: inactive; PfG6PD confirm: inactive

What do the screens show for `CC(=O)Nc1cc([N+](=O)[O-])ccc1OCc1ccccc1`?
PfG6PD inh: 72.4; ABHD5 PLIN5 PPI: inactive; Granule exo inh: inactive; HKDC1 inh: inactive; PfG6PD confirm: 50.1; Diaph ctr 10uM: inactive; Diaphorase 30uM: inactive

How did CCOC(=O)C1=C(COC(=O)c2ccc(OC)c(OC)c2OC)NC(=O)NC1C (configuration not stated) do in these assays?
PfG6PD inh: inactive; ABHD5 PLIN5 PPI: inactive; Granule exo inh: inactive; HKDC1 inh: inactive

What do the screens show for `O=C(CCc1c[nH]c2ccccc12)N[C@@H](Cc1c[nH]c2ccc(O)cc12)C(=O)O`?
PfG6PD inh: inactive; ABHD5 PLIN5 PPI: inactive; Granule exo inh: inactive; HKDC1 inh: inactive

Results for O=C(Nc1cc(S(=O)(=O)N2CCOCC2)ccc1N1CCCCC1)c1ccccc1Br ?
PfG6PD inh: 68; ABHD5 PLIN5 PPI: inactive; Granule exo inh: inactive; HKDC1 inh: inactive; PfG6PD confirm: inactive

How did Nc1cc(S(=O)(=O)N2CCOCC2)ccc1N1CCCCC1 do in these assays?
PfG6PD inh: 69; ABHD5 PLIN5 PPI: inactive; Granule exo inh: inactive; HKDC1 inh: inactive; PfG6PD confirm: inactive

What do the screens show for `C=CCn1c(C)cc(C(=O)COC(=O)CCc2cc(OC)c(OC)c(OC)c2)c1C`?
PfG6PD inh: 80.4; ABHD5 PLIN5 PPI: inactive; Granule exo inh: inactive; HKDC1 inh: inactive; PfG6PD confirm: inactive

Assay outcomes: PubChem, several laboratories
